ASAP1 GAP inh: inhibitors of human ASAP1 ArfGAP activity, primary screen, biochemical, fluorescence polarization. Arf-GAP with SH3 domain, ANK repeat and PH domain-containing protein 1 (Homo sapiens), …. ASAP1-stimulated ARF1 GTP hydrolysis, GDP FP detection. inhibition, % at 16.5 µM. hit rate 0.19% among 360,000. AID 624377, 2012; in the data active = inhibition above about 25%;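 also: 0% = vehicle with enzyme and substrate and 100% = no enzyme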
Target sequence (Q9ULH1 325-724 limits assumed): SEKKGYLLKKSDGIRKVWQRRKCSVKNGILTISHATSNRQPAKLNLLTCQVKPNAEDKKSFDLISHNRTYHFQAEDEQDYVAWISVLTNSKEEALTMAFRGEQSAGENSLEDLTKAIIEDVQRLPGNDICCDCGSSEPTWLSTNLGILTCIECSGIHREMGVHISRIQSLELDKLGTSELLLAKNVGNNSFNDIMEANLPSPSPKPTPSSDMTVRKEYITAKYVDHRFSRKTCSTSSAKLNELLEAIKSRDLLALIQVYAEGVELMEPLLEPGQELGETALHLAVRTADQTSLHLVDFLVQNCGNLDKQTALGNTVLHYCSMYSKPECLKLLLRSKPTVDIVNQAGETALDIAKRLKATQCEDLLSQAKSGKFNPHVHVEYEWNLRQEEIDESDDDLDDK
ARFGAP1 inh: inhibitors of rat ARFGAP1 GAP activity, primary screen, biochemical, fluorescence polarization, GDP tracer | Arfgap1-stimulated ARF1 GTP hydrolysis, GDP FP detection | AID 651572, 2012 | inhibition, % at 16.5 µM | hit rate 0.26% among 360,000 | ADP-ribosylation factor GTPase-activating protein 1 (Rattus norvegicus), Q62848;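 active = inhibition above a per-plate limit, mean inhibition of low control wells plus 3 SD, cut at about 25% in these data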;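 also: 0% = DMSO wells with enzyme and 100% = wells lacking Arfgap1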
Target sequence (Q62848 1-136 limits assumed): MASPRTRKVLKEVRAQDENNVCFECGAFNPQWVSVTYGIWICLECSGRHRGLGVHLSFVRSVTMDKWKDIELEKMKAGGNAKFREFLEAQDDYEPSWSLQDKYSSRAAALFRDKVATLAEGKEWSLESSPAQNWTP
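system = rat Arfgap1 catalytic domain, aa 1-136 | technique = FP, GDP Alexa 633 tracer displaced from anti-GDP antibody, 620/688 nm | compound = one concentration, 16.5 µM, DMSO 1.26% | medium = HEPES-based buffer, pH 7.5 | timing = compound-enzyme preincubation 20 min, reaction 120 min, detection 60 min, 25 °C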
NadD block: inhibitors of S. aureus NadD, primary screen, biochemical, colorimetric, uHTS | Nicotinate-nucleotide adenylyltransferase NadD (Staphylococcus aureus N315) | purified NadD enzyme, colorimetric absorbance read-out | inhibition, % at 20 µM | hit rate 0.78% among 360,000 | AID 602399, 2012; in the data active = inhibition above about 26%
rCAG RNA binder: binders of r(CAG) RNA repeats, primary screen, biochemical, fluorescence | r(CAG) RNA repeat, TO-PRO-1 dye displacement fluorescence | inhibition, % at 3 µM | hit rate 1.3% among 370,000 | AID 651821, 2012;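 active = inhibition above the plate cutoff, the mean of all test compounds on that plate plus 3 SD, cut at about 35% in these data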;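 also: 0% = DMSO alone and 100% = 100 µM mitoxantrone as full dye displacement; higher means more dye released from RNA so lower well fluorescence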
rCAG binder conf: small molecules binding CAG repeat RNA – biochemical, fluorescence, confirmation | r(CAG) RNA repeat, TO-PRO-1 dye displacement fluorescence | shares compounds with rCAG RNA binder | inhibition, % at 3 µM | hit rate 70% among 4,300;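 active = inhibition above a per-plate cutoff, the mean inhibition of sample wells plus 3 SD, cut at about 35% in these data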;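 also: loss of TO-PRO-1 fluorescence as compound displaces dye from 1x1 AA loop RNA; 0% = DMSO only wells and 100% = 100 µM mitoxantrone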
DNA CAG counter: displacement of TO-PRO-1 from CAG DNA duplex, counter-screen for rCAG RNA repeat binder project, biochemical, fluorescence, TO-PRO-1 dye, d(CAG) DNA oligo; shares compounds with rCAG RNA binder; d(CAG) DNA oligo TO-PRO-1 dye displacement; inhibition, % at 3 µM; hit rate 94% among 4,300; AID 652068, 2013;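 active = inhibition above its plate's cutoff, the mean test-well inhibition plus 3 SD, cut at about 4.8% in these data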;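 also: 0% = DNA dye mix with DMSO and 100% = 100 µM mitoxantrone; hits displace the dye from DNA and so lower well fluorescence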
* = called active by the depositor; / = no result shown. Shown are actives, neighbours in structure and some others; about 2.2% of the full set was active somewhere.

SMILES	ASAP1 GAP inh	ARFGAP1 inh	NadD block	rCAG RNA binder	rCAG binder conf	DNA CAG counter
O=C(Nc1c(-c2ccccc2)[nH][nH]c1=O)c1ccc(Br)cc1	0.2	2.3	-0.5	6.2	/	/
CCn1nc(NS(=O)(=O)c2ccccc2[N+](=O)[O-])c2cc3cccc(C)c3nc21	8.3	3.5	12.0	73.8*	54.0*	20.8*
Cc1cc(N2C(=O)C(O)=C(C(=O)c3ccc(C)o3)C2c2cccc(Oc3ccccc3)c2)no1 (stereo not drawn)	-6.9	-4.6	21.0	30.9	/	/
Cc1ccc2[nH]c3nc(N/N=C/c4cccc(O)c4)nnc3c2c1	22.6	6.1	16.9	24.0	/	/
O=C1CC(c2ccco2)CC(O)=C1C=Nc1cc(Cl)ccc1O (stereo not drawn)	10.4	4.4	2.2	37.1*	16.9	6.0*
C=CCNC(=O)CN(C(=O)Cc1ccc(Cl)nc1)c1cccc(Br)c1	/	/	/	0.6	/	/
CCN1CCN(CC(=O)Nc2sc3c(c2C#N)CCC(C)C3)CC1 (stereo not drawn)	0.3	2.8	-1.4	-7.1	/	/
O=C(CSc1nc2ccccc2c(=O)[nH]1)Nc1ccc(C(=O)O)cc1	2.6	-8.4	-2.4	1.9	/	/
CCn1c(SCC(=O)NN=Cc2c(C)nn(-c3ccccc3)c2C)nnc1-c1ccc(OC)c(OC)c1	/	/	/	-1.0	/	/
CCc1nc2ccc(C(=O)N(C)Cc3ccco3)cn2c1N(C)CCCc1ccccc1	-18.8	2.4	2.2	-0.3	/	/
COc1ccccc1OCC(=O)Nc1nnc(-c2ccco2)s1	2.3	3.1	1.2	57.9*	7.9	2.8
C=CCSc1nnc(NC(=O)c2cccc(S(=O)(=O)N(C)c3ccccc3)c2)s1	-6.2	-12.1	5.6	47.8*	44.3*	14.1*
Clc1ccc(CN(Cc2ccc(Cl)cc2)c2nn[nH]n2)cc1	2.4	-0.5	6.9	38.6*	27.3	5.4*
COc1ccc(-c2nnc(Nc3ccc(S(=O)(=O)Nc4nccs4)cc3)c3ccccc23)cc1	-2.3	-2.0	12.3	35.0*	49.7*	19.0*
CCOc1cc(/C=C2\SC(N)=NC2=O)ccc1O	-8.0	15.0	-3.0	-2.2	/	/
CN=c1scc(-c2ccccc2F)n1/N=C/c1ccc(O)c(O)c1O	8.6	4.2	23.4	40.9*	56.2*	25.4*
O=c1c2ccccc2n(Cc2ccccc2)n1[C@@H](Cc1ccccc1)Cn1cc(-c2ccc(-c3ccccc3)cc2)nn1	/	/	/	9.9	/	/
O=C1OCc2ccc([N+](=O)[O-])cc21	-4.8	0.3	-1.6	1.9	/	/
O=C(NCCc1ccc(F)cc1)c1ccc2c(c1)ncn2C1CCCCC1	/	/	/	1.4	/	/
CCc1ccc(C(O)c2ncc(-c3cccc(OC)c3)[nH]2)cc1 (stereo not drawn)	/	/	-3.1	/	/	/
Cc1nn(CCc2nn[nH]n2)c2nc(-c3ccccc3)cc(C(F)(F)F)c12	4.2	4.6	9.8	43.6*	25.2	3.3
Cc1ccccc1S(=O)(=O)N1CC(C(=O)O)=CC[C@H]1c1ccc(Cl)cc1	2.6	-8.7	-7.3	22.2	/	/
O=C(Nc1cc(S(=O)(=O)N2CCCCC2)ccc1O)c1ccccc1NS(=O)(=O)c1ccc(F)cc1	5.6	0.8	2.4	85.1*	87.0*	57.5*
CCOc1ccccc1C(=O)NCC(=O)N1CCN(Cc2ccc3c(c2)OCO3)CC1	/	/	1.3	/	/	/
COC(=O)C[C@@H]1CC[C@H]2[C@@H](COc3ccc(NC(=O)c4ccc(C(F)(F)F)cc4)cc3C(=O)N2C)O1	/	/	/	3.0	/	/
SMILES	ASAP1 GAP inh	ARFGAP1 inh	NadD block	rCAG RNA binder	rCAG binder conf	DNA CAG counter
Cc1cccc(NS(=O)(=O)c2nnc(NC(=O)c3ccc(Cl)cc3)s2)c1	4.6	5.6	5.6	36.6*	34.1	11.9*
CC1CN(S(=O)(=O)c2ccc(C(=O)Nc3ccc(S(=O)(=O)Nc4nccs4)cc3)cc2)CC(C)O1 (stereo not drawn)	-15.0	7.4	4.0	57.0*	65.0*	18.8*
Cc1cccc(Cc2cnc(N3C(=N)SC(c4ccccc4)C3=O)s2)c1 (stereo not drawn)	0.3	-3.7	16.3	39.6*	53.3*	18.4*
CCOc1ccc(NC(=O)/C(C#N)=C/c2cn(CC(=O)O)c3ccccc23)cc1	-7.5	5.6	-6.0	55.7*	49.7*	14.9*
Cc1ccc2sc(NNC(=O)C3=COCCO3)nc2c1C	7.1	-0.9	5.7	51.0*	14.3	5.8*
COc1ccc(OCC(=O)Nc2cc(NC(=O)COc3ccc(OC)cc3)cc(C(=O)O)c2)cc1	6.0	13.5	-4.2	37.6*	51.7*	16.7*
Cc1ccc(-n2c(C)cc(/C=C3/C(=N)N4C(c5ccccc5)=CSC4=NC3=O)c2C)cc1	1.6	-6.0	19.9	3.4	/	/
Fc1ccc(-c2nc3ccc(Br)cn3c2Cc2ccccc2C(F)(F)F)cc1	-14.5	7.3	6.2	51.2*	11.1	1.6
C[C@H](CO)N1C[C@H](C)[C@H](CN(C)C(=O)Nc2ccc(C(F)(F)F)cc2)OCc2cnnn2CCCC1=O	3.2	1.9	-2.3	-1.0	/	/
O=C(O)/C(=C\c1cccc(C(F)(F)F)c1)c1ccc(S(=O)(=O)N2CCCC2)s1	6.2	-0.7	3.3	36.3*	26.4	5.5*
CCCCCCC12C(=Cc3cc4c(cc31)OCCO4)c1cc(OC)c(OC)cc1C(CC(=O)NCc1ccccc1)N2C(=O)OC (stereo not drawn)	5.6	10.6	/	7.4	/	/
COc1ccc(OC)c(NC(=O)CSc2sc3c(O)cc(=O)[nH]c3c2C#N)c1	4.9	-5.3	10.7	47.9*	21.8	10.1*
COc1ccc(C=O)cc1CSc1ccccn1	-13.7	0.6	3.1	1.7	/	/
C=C(C)/C=C1/CN(Cc2ccc3c(c2)OCO3)C(=N)N1C(=O)OCc1ccccc1	/	/	/	10.8	/	/
O=C(NC(Cc1ccccc1)C(=O)O)/C(=C\c1ccco1)NC(=O)c1ccc(Br)cc1 (stereo not drawn)	6.1	4.6	5.6	36.8*	34.2	8.2*
Cc1ccc(-c2ccc(/C=N/NC(=S)Nc3ccccc3)o2)cc1[N+](=O)[O-]	2.4	2.2	26.6	42.5*	34.0	15.9*
